6 compounds from ChEMBL document CHEMBL4823270, “A first-in-class anticancer dual HDAC2/FAK inhibitors bearing hydroxamates/benzamides capped by pyridinyl-1,2,4-triazoles” (Eur J Med Chem, 2021) can be followed below.

For experiment [1], the system named is A498. The experiment in a line: Growth inhibition of human A498 cells at 10 uM incubated for 24 hrs by MTT assay relative to control. The experiment is classed as functional. As to conditions: read-out: GI. The method in brief:
(§1)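 Cells seeded at 1 × 10^4 per well, cultured overnight, then exposed to 10 μM compound or DMSO (negative control) for 24 h. After a PBS wash, MTT (2 mg/ml) was added for 4 h at 37°C and formazan dissolved in DMSO. OD read at 570 nm. Growth inhibition = 1 − (OD treated/OD control); at least three independent experiments.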
(In general: Tetrazolium assays rely on reduction of a dye to a coloured formazan, in cell work by metabolically active cells.)

In the next experiment the test system is HCT-116. The experiment in a line: Growth inhibition of human HCT-116 cells at 10 uM incubated for 24 hrs by MTT assay relative to control. The experiment is classed as functional. As to conditions: read-out: GI. In short, it runs like this: as §1
The next experiment deals with K562. Description: Growth inhibition of human K562 cells at 10 uM incubated for 24 hrs by MTT assay relative to control. As to conditions: read-out: GI. Type of experiment: functional. The method in brief:
as §1

The target of the next experiment is Histone deacetylase 3 (Homo sapiens, UniProt O15379). Description: Inhibition of human full-length recombinant HDAC3 preincubated for 5 mins followed by HDAC substrate addition and further incubated for 45 mins by fluorescence microplate reader assay.
The subject of experiment [2] is A498. Description: Antiproliferative activity against human A498 cells assessed as cell growth inhibition incubated for 24 hrs by MTT assay. Type of experiment: functional, cell-based. As to conditions: A498, 24 h.
For experiment [3], the system named is CAKI-1. Description: Growth inhibition of human CAKI-1 cells at 10 uM incubated for 24 hrs by MTT assay relative to control. The experiment is classed as functional. The conditions noted are these: read-out: GI. The method in brief:
as §1

A further experiment concerns the target Histone deacetylase 1 (Homo sapiens, UniProt Q13547). The experiment in a line: Inhibition of human full-length recombinant HDAC1 preincubated for 5 mins followed by HDAC substrate addition and further incubated for 45 mins by fluorescence microplate reader assay.
A further experiment has as its target Focal adhesion kinase 1 (Homo sapiens, UniProt Q05397). Description: Inhibition of FAK (unknown origin) by FRET-based Z'-Lyte assay. In short, it runs like this:
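Recombinant FAK kinase activity measured with the FRET-based Z'-LYTE format; the same platform was used for a kinase panel (FAK, FLT, FRK, IGF-1R, BTK). IC50 values determined.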

For experiment [4], the target named is T1, Protein deacetylase HDAC6 (Homo sapiens, UniProt Q9UBN7).
T1 sequence (Q9UBN7 whole entry): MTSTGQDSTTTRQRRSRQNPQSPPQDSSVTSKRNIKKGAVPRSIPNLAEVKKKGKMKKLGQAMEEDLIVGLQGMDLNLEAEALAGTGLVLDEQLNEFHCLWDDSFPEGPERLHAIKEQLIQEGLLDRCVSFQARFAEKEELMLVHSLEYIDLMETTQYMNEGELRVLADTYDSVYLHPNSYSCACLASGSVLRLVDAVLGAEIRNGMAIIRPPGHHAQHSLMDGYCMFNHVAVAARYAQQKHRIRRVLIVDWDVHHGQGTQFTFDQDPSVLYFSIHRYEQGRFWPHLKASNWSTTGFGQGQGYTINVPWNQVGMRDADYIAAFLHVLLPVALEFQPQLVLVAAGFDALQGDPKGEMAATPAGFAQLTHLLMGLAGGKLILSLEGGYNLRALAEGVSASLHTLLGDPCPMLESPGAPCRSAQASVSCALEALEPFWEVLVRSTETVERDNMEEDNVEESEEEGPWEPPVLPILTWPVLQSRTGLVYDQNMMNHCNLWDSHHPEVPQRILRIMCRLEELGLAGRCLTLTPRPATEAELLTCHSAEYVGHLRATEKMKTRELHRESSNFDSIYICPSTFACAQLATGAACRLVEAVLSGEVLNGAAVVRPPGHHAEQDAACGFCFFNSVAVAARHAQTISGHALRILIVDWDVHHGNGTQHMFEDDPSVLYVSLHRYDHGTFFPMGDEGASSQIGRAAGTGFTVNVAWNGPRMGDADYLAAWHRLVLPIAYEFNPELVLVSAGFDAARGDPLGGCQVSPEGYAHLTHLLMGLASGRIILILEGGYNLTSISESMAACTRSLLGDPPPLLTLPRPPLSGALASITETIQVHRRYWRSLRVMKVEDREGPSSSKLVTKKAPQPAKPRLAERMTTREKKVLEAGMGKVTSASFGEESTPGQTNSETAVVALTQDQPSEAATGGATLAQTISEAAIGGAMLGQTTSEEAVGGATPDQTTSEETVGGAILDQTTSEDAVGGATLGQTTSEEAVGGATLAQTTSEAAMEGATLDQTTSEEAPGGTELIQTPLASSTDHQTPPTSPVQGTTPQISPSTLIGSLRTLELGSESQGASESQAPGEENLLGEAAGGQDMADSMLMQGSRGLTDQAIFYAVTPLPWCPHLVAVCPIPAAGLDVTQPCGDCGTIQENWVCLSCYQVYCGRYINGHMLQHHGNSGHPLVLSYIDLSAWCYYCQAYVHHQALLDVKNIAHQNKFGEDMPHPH
The experiment in a line: Inhibition of human full-length recombinant HDAC6 preincubated for 5 mins followed by HDAC substrate addition and further incubated for 45 mins by fluorescence microplate reader assay.

The test system of another experiment is HT-29. Description: Growth inhibition of human HT-29 cells at 10 uM incubated for 24 hrs by MTT assay relative to control. The experiment is classed as functional. As to conditions: read-out: GI. The method in brief:
as §1

The target in the next experiment is T2, Histone deacetylase 8 (Homo sapiens, UniProt Q9BY41).
T2 sequence (Q9BY41 whole entry): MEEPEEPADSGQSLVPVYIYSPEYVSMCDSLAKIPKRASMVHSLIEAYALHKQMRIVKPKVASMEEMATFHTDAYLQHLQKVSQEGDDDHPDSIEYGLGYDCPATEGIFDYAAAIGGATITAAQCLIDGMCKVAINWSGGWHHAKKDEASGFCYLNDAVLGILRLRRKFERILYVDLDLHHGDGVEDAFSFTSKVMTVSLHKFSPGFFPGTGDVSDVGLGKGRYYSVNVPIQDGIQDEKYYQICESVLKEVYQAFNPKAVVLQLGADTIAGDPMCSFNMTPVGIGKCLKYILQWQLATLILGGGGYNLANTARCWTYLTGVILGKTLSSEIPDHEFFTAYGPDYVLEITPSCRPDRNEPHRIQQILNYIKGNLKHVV
The experiment in a line: Inhibition of human full-length recombinant C-terminal His-tagged HDAC8 expressed in baculovirus infected Sf9 insect cells preincubated for 5 mins followed by HDAC substrate addition and further incubated for 45 mins by fluorescence microplate reader assay.

Another experiment concerns the target Histone deacetylase 2 (Homo sapiens, UniProt Q92769). Description: Inhibition of human full-length recombinant HDAC2 preincubated for 5 mins followed by HDAC substrate addition and further incubated for 45 mins by fluorescence microplate reader assay.
Experiment [5] concerns CAKI-1. Description: Antiproliferative activity against human CAKI-1 cells assessed as cell growth inhibition incubated for 24 hrs by MTT assay. Type of experiment: functional, cell-based. As to conditions: CAKI-1, 24 h.
Another experiment concerns KG-1. The experiment in a line: Growth inhibition of human KG-1 cells at 10 uM incubated for 24 hrs by MTT assay relative to control. The conditions noted are these: KG-1, 24 h. Type of experiment: functional. In short, it runs like this: as §1

Sequence of Histone deacetylase 3 (O15379 whole entry): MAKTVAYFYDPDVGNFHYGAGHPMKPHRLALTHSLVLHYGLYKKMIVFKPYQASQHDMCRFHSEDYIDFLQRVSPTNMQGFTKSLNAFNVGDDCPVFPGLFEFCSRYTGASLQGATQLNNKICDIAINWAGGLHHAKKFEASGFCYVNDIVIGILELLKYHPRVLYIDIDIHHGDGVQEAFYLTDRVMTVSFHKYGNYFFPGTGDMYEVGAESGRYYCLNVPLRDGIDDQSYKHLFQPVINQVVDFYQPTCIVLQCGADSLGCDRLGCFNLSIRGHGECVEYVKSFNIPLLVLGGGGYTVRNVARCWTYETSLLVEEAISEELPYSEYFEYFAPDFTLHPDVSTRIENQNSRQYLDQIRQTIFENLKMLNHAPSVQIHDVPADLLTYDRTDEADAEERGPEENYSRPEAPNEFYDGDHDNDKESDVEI
Sequence of Focal adhesion kinase 1 (Q05397 whole entry): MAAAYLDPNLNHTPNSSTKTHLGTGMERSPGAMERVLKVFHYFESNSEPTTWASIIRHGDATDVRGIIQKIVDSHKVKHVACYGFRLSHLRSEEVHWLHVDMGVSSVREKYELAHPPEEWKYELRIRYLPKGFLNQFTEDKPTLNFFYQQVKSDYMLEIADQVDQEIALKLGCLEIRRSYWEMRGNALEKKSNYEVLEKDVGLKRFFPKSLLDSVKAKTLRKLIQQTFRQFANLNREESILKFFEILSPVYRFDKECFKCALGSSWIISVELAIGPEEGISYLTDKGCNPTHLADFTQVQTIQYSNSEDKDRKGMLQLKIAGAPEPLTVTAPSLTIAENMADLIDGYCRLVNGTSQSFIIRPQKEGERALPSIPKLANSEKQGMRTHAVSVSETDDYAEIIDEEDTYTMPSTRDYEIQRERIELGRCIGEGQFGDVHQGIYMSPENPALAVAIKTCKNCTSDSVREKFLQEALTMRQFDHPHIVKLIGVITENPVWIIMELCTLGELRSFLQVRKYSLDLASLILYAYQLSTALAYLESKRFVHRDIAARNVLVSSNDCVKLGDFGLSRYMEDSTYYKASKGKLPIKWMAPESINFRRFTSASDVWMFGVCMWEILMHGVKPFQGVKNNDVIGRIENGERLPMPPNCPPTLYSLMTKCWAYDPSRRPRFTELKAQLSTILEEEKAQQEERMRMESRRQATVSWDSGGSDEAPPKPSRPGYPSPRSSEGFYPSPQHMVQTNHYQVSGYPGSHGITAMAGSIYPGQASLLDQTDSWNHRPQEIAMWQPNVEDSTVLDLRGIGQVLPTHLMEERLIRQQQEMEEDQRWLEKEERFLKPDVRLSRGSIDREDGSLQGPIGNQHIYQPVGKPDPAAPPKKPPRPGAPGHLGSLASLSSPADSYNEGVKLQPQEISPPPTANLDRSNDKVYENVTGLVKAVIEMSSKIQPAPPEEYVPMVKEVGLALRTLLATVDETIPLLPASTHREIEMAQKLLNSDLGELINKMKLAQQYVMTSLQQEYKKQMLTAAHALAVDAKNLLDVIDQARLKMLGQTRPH
Sequence of Histone deacetylase 2 (Q92769 whole entry): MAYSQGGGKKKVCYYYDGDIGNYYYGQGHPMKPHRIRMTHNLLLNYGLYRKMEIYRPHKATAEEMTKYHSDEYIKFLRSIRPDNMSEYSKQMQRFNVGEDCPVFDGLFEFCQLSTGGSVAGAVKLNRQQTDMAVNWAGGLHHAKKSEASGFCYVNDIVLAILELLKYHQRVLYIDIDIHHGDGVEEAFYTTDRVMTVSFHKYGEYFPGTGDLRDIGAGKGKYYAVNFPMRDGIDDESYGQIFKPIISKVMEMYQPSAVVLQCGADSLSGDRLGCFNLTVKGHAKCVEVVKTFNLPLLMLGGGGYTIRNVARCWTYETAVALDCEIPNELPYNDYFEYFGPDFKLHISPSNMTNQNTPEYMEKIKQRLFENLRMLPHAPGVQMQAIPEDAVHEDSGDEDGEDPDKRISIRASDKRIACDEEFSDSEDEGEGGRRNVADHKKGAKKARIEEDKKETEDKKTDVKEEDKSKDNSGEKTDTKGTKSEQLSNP
Sequence of Histone deacetylase 1 (Q13547 whole entry): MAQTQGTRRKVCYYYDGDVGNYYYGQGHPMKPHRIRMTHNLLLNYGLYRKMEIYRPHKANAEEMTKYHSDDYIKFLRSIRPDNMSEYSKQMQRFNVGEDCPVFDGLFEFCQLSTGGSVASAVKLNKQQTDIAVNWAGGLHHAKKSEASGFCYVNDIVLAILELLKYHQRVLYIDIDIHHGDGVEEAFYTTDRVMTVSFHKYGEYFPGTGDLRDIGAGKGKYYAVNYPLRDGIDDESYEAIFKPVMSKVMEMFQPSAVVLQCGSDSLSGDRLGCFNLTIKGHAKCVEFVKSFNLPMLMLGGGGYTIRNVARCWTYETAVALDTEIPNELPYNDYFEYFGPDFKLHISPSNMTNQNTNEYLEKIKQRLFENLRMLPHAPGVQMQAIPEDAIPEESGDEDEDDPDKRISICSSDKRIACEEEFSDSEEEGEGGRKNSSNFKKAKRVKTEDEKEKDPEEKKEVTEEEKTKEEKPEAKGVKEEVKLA

As to `O=C(NO)c1ccc(CSc2nnc(-c3ccncc3)n2-c2ccccc2)cc1`, the inhibition of growth at 10 µM with A498 [1] stood at 56.9%; in the experiment with HCT-116 it was 29.3%; with K562, 39.1%; in the experiment with CAKI-1 [3], 61.9%; in the experiment on HT-29, 42.7%. Besides, the IC50 (usually the concentration needed to halve the response being measured) at Histone deacetylase 3 is 18 µM; in the experiment on A498 [2] it was 8.76 µM; on Histone deacetylase 1 it was 15 µM; against Focal adhesion kinase 1, 22.4 nM; in [4], 6.93 µM; at Histone deacetylase 8 it was 12.8 µM. Moreover, the results for the IC50 on Histone deacetylase 2 and in the experiment with CAKI-1 [5] were 9.76 µM and 7.13 µM, respectively. Besides, the inhibition in vitro at 10 µM in the experiment with KG-1 was found to be 50.9%.

Consider `CNC(=O)c1ccccc1Nc1nc(Nc2ccc(N3CCOCC3)cc2OC)ncc1Cl`, for which the figures for the half-maximal inhibitory concentration (IC50) in the experiment on A498 [2] and in the experiment on CAKI-1 [5] were 0.81 µM and 1.05 µM, respectively.

Consider `C=CCn1c(SCc2ccc(C(=O)Nc3ccccc3N)cc2)nnc1-c1ccncc1`, for which the inhibition of growth at 10 µM with A498 [1] was found to be 97.1%; in the experiment on HCT-116 it was 80.5%; in the experiment with K562, 90.1%; in the experiment on CAKI-1 [3] it was 94.8%; with HT-29, 70.7%. Further, the IC50 at Histone deacetylase 3 is 42.1 µM; with A498 [2] it was 1.42 µM; on Histone deacetylase 1, 11.8 µM; on Focal adhesion kinase 1, 15.6 nM; in experiment [4], 9.96 µM; on Histone deacetylase 8 it was 22.5 µM. Besides, the IC50 was 1.28 µM on Histone deacetylase 2 and 1.6 µM in the experiment on CAKI-1 [5]. For the same compound, the inhibition in vitro at 10 µM in the experiment with KG-1 amounted to 87.5%.

For the compound `Cn1c(SCc2ccc(C(=O)NO)cc2)nnc1-c1ccncc1`, the inhibition of growth at 10 µM with A498 [1] turned out to be 31.8%; in the experiment on K562 it was 16%; in the experiment with CAKI-1 [3], 48.2%; with HT-29, 54%. Moreover, the IC50 at Histone deacetylase 3 amounted to 56.4 µM; in the experiment with A498 [2] it was 20.9 µM; at Histone deacetylase 1, 14.2 µM; on Focal adhesion kinase 1 it was 64.3 nM; in experiment [4], 14.4 µM; at Histone deacetylase 8 it was 29.8 µM. In addition, the IC50 was 4.35 µM at Histone deacetylase 2 and 11 µM in the experiment on CAKI-1 [5]. The compound further registered an inhibition in vitro at 10 µM with KG-1 of 72.1%.

For `CCCC(CCC)C(=O)O` [VALPROIC ACID], the IC50 in the experiment on A498 [2] came to 2140 µM; on Histone deacetylase 1, 84.2 µM; in [4], 215 µM; with CAKI-1 [5], 2830 µM.

Regarding `CCn1c(SCCCCCC(=O)O)nnc1-c1ccncc1`, the inhibition of growth at 10 µM with A498 [1] amounted to 4.13%; in the experiment on HCT-116, 2.15%; in the experiment with K562 it was 1.58%; with CAKI-1 [3], 1.06%; with HT-29 it was 9.34%. The IC50 is 156 µM at Histone deacetylase 3; 125 µM in the experiment with A498 [2]; 184 µM on Histone deacetylase 1; 76.2 nM against Focal adhesion kinase 1; over 300 µM in experiment [4]; over 300 µM on Histone deacetylase 8. Further, the IC50 on Histone deacetylase 2 was determined as 26.4 µM. Also, the inhibition in vitro at 10 µM in the experiment with KG-1 turned out to be 7.34%.
